# Experimental data reported in ChEMBL document CHEMBL1629649, “Multiple regulatory pathways associated with high-level ciprofloxacin and multidrug resistance in Salmonella enterica serovar enteritidis: involvement of RamA and other global regulators” (2009).
# How the values were obtained:
# Type in all cases: functional, Salmonella enterica subsp. enterica serovar Enteritidis
# Salmonella enteritidis [1] = assay: Antimicrobial activity against ramA::aph-deficient ciprofloxacin-resistant Salmonella enterica serovar enteritidis isolate 5408-cip harboring gyrA D87Y, gyrB E466D, parE V461G mutant gene by Etest
# Outline: (§1)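 Deletions (acrB, marA, soxS or ramA) were moved from SL1344 mutants into the isolates by P22 phage transduction. Transductants were selected on LB agar with 50 µg/ml kanamycin, and insertion of the kanamycin resistance gene was confirmed by PCR. MICs were then determined by Etest.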
# Salmonella enteritidis [2] = assay: Antimicrobial activity against Salmonella enterica serovar enteritidis isolate 104-cip harboring gyrA D87Y,S83F mutant gene by Etest
# Salmonella enteritidis [3] = assay: Antimicrobial activity against marA::aph-deficient ciprofloxacin-resistant Salmonella enterica serovar enteritidis isolate 104-cip harboring gyrA D87Y,S83F mutant gene by Etest; outline: as §1
# Salmonella enteritidis [4] = assay: Antimicrobial activity against Salmonella enterica serovar enteritidis isolate 104 harboring gyrA D87Y mutant gene by Etest
# Salmonella enteritidis [5] = assay: Antimicrobial activity against Salmonella enterica serovar enteritidis isolate 5408 harboring gyrA D87Y mutant gene by Etest
# Salmonella enteritidis [6] = assay: Antimicrobial activity against acrB::aph-deficient ciprofloxacin-resistant Salmonella enterica serovar enteritidis isolate 5408-cip harboring gyrA D87Y, gyrB E466D, parE V461G mutant gene by Etest; outline: as §1
# Salmonella enteritidis [7] = assay: Antimicrobial activity against ciprofloxacin-resistant Salmonella enterica serovar enteritidis isolate 5408-cip harboring gyrA D87Y, gyrB E466D, parE V461G mutant gene by Etest
# Salmonella enteritidis [8] = assay: Antimicrobial activity against soxS::aph-deficient ciprofloxacin-resistant Salmonella enterica serovar enteritidis isolate 104-cip harboring gyrA D87Y,S83F mutant gene by Etest; outline: as §1
# Salmonella enteritidis [9] = assay: Antimicrobial activity against acrB::aph-deficient ciprofloxacin-resistant Salmonella enterica serovar enteritidis isolate 104-cip harboring gyrA D87Y,S83F mutant gene by Etest; outline: as §1
# Salmonella enteritidis [10] = assay: Antimicrobial activity against Salmonella enterica serovar enteritidis isolate NCTC 13349 by Etest
# Salmonella enteritidis [11] = assay: Antimicrobial activity against ciprofloxacin-resistant Salmonella enterica serovar enteritidis isolate 104-cip harboring gyrA gene by Etest
# Outline: (§2)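 Wild-type alleles of the target genes were carried on plasmids and introduced into the ciprofloxacin-selected mutants by electrotransformation. Transformants were selected on LB agar with 50 µg/ml kanamycin at 37°C overnight. Quinolone MICs of the transformants were read by Etest strips alongside those of the parent and mutant strains.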
# Salmonella enteritidis [12] = assay: Antimicrobial activity against Salmonella enterica serovar enteritidis isolate 5408 harboring gyrA gene by Etest
# Salmonella enteritidis [13] = assay: Antimicrobial activity against Salmonella enterica serovar enteritidis isolate 54 harboring gyrA D87Y mutant gene by Etest
# Salmonella enteritidis [14] = assay: Antimicrobial activity against Salmonella enterica serovar enteritidis isolate 58 harboring gyrA D87Y mutant gene by Etest
# Salmonella enteritidis [15] = assay: Antimicrobial activity against ciprofloxacin-resistant Salmonella enterica serovar enteritidis isolate 5408-cip harboring gyrA gene, gyrB E466D, parE V461G mutant gene by Etest; outline: as §2
# Salmonella enteritidis [16] = assay: Antimicrobial activity against acrB::aph-deficient Salmonella enterica serovar enteritidis isolate CUH60 harboring gyrA D87Y mutant gene by Etest; outline: as §1
# Salmonella enteritidis [17] = assay: Antimicrobial activity against acrB::aph-deficient Salmonella enterica serovar enteritidis isolate 51 harboring gyrA D87Y mutant gene by Etest; outline: as §1
# Salmonella enteritidis [18] = assay: Antimicrobial activity against acrB::aph-deficient Salmonella enterica serovar enteritidis isolate 104 harboring gyrA D87Y mutant gene by Etest; outline: as §1
# Salmonella enteritidis [19] = assay: Antimicrobial activity against ciprofloxacin-resistant Salmonella enterica serovar enteritidis isolate 5408-cip harboring parE gene gyrA D87Y, gyrB E466D mutant gene by Etest; outline: as §2
# Salmonella enteritidis [20] = assay: Antimicrobial activity against Salmonella enterica serovar enteritidis isolate CUH48 by Etest
# Salmonella enteritidis [21] = assay: Antimicrobial activity against acrB::aph-deficient Salmonella enterica serovar enteritidis isolate 4931 harboring gyrA D87Y mutant gene by Etest; outline: as §1
# Salmonella enteritidis [22] = assay: Antimicrobial activity against acrB::aph-deficient Salmonella enterica serovar enteritidis isolate 5408 harboring gyrA D87Y mutant gene by Etest; outline: as §1
# Salmonella enteritidis [23] = assay: Antimicrobial activity against Salmonella enterica serovar enteritidis isolate CUH52 by Etest
# Salmonella enteritidis [24] = assay: Antimicrobial activity against Salmonella enterica serovar enteritidis isolate 104 harboring gyrA gene by Etest
# Salmonella enteritidis [25] = assay: Antimicrobial activity against Salmonella enterica serovar enteritidis isolate 51 harboring gyrA D87Y mutant gene by Etest
# Salmonella enteritidis [26] = assay: Antimicrobial activity against ciprofloxacin-resistant Salmonella enterica serovar enteritidis isolate 5408-cip harboring gyrB gene gyrA D87Y, parE V461G mutant gene by Etest; outline: as §2
compound,measurement,setting,value
CN(C)[C@@H]1C(O)=C(C(N)=O)C(=O)[C@@]2(O)C(O)=C3C(=O)c4c(O)cccc4[C@@](C)(O)[C@H]3C[C@@H]12 [TETRACYCLINE],MIC,Salmonella enteritidis [1],1 µg/mL
same,MIC,Salmonella enteritidis [2],12 µg/mL
same,MIC,Salmonella enteritidis [3],1.5 µg/mL
same,MIC,Salmonella enteritidis [4],1 µg/mL
same,MIC,Salmonella enteritidis [5],1 µg/mL
same,MIC,Salmonella enteritidis [6],0.094 µg/mL
same,MIC,Salmonella enteritidis [7],1.5 µg/mL
same,MIC,Salmonella enteritidis [8],0.75 µg/mL
same,MIC,Salmonella enteritidis [9],0.25 µg/mL
O=C(N[C@H](CO)[C@H](O)c1ccc([N+](=O)[O-])cc1)C(Cl)Cl [CHLORAMPHENICOL],MIC,Salmonella enteritidis [1],3 µg/mL
same,MIC,Salmonella enteritidis [2],96 µg/mL
same,MIC,Salmonella enteritidis [3],3 µg/mL
same,MIC,Salmonella enteritidis [4],2 µg/mL
same,MIC,Salmonella enteritidis [5],3 µg/mL
same,MIC,Salmonella enteritidis [6],0.5 µg/mL
same,MIC,Salmonella enteritidis [7],16 µg/mL
same,MIC,Salmonella enteritidis [8],1.5 µg/mL
same,MIC,Salmonella enteritidis [9],0.75 µg/mL
O=C(O)c1cn(C2CC2)c2cc(N3CCNCC3)c(F)cc2c1=O [CIPROFLOXACIN],MIC,Salmonella enteritidis [10],0.023 µg/mL
same,MIC,Salmonella enteritidis [1],4 µg/mL
same,MIC,Salmonella enteritidis [11],0.094 µg/mL
same,MIC,Salmonella enteritidis [12],0.032 µg/mL
same,MIC,Salmonella enteritidis [13],0.19 µg/mL
same,MIC,Salmonella enteritidis [3],4 µg/mL
same,MIC,Salmonella enteritidis [14],0.125 µg/mL
same,MIC,Salmonella enteritidis [15],1 µg/mL
same,MIC,Salmonella enteritidis [16],0.032 µg/mL
same,MIC,Salmonella enteritidis [17],0.032 µg/mL
same,MIC,Salmonella enteritidis [18],0.032 µg/mL
same,MIC,Salmonella enteritidis [6],0.5 µg/mL
same,MIC,Salmonella enteritidis [19],> 32 µg/mL
same,MIC,Salmonella enteritidis [20],0.016 µg/mL
same,MIC,Salmonella enteritidis [21],0.047 µg/mL
same,MIC,Salmonella enteritidis [22],0.047 µg/mL
same,MIC,Salmonella enteritidis [23],0.016 µg/mL
same,MIC,Salmonella enteritidis [24],0.047 µg/mL
same,MIC,Salmonella enteritidis [8],1.5 µg/mL
same,MIC,Salmonella enteritidis [25],0.19 µg/mL
same,MIC,Salmonella enteritidis [26],3 µg/mL
same,MIC,Salmonella enteritidis [9],0.38 µg/mL
